The source made the active and inactive calls. The rule behind the calls is not given here.
Assays:
Orthopoxvirus vaccinia [1] = test: Inhibition of 2'-O-methyltransferase activity of Vaccinia virus VP39 at 200 uM
[2] = test system: Severe acute respiratory syndrome-related coronavirus; test: Inhibition of N7-MTase activity of N-terminal His6-tagged SARS-CoV nsp14 expressed in Escherichia coli using GpppAC4 and [3H]SAM as substrate at 50 uM preincubated with enzyme followed by substrate addition and measured after 30 mins by filter binding assay
Procedure, shortened: (§1)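 Filter binding assay in 40 mM Tris-HCl pH 8.0, 1 mM DTT, 1 mM MgCl2, 2 µM SAM, 0.1 µM 3H-SAM and 0.7 µM GpppAC4 RNA. Enzyme is nsp14 (50 nM), hRNMT (50 nM) or vaccinia D1–D12 (41 U). Compound is at 50 µM with 5% final DMSO. Reactions run 30 min at 30 °C, are stopped by ice-cold water dilution, and 3H on DEAE filters is counted. Percent inhibition is relative to a 5% DMSO control, mean of three experiments.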

West Nile virus = test: Inhibition of 2'-O-methyltransferase in West-Nile virus at 200 uM
Dengue virus = test: Inhibition of 2'-O-methyltransferase in Dengue virus at 200 uM
[3] = test system: Severe acute respiratory syndrome-related coronavirus; test: Inhibition of 2'-O-MTase activity of SARS-CoV nsp10/16 complex at 200 uM
Zika virus = test: Inhibition of 2'-O-methyltransferase in Zika virus at 200 uM
[4] = target: RNA-N7 MTase (mRNA cap guanine-N(7) methyltransferase) (Homo sapiens, UniProt O43148); test: Inhibition of N-terminal His6-tagged human RNA-N7 MTase expressed in Escherichia coli using GpppAC4 and [3H]SAM as substrate at 50 uM preincubated with enzyme followed by substrate addition and measured after 30 mins by filter binding assay; conditions: probe GpppAC4 and [3H]SAM; procedure, shortened: as §1
Orthopoxvirus vaccinia [5] = test: Inhibition of N7-MTase activity of Vaccinia virus mRNA capping enzyme D1/D12 complex using GpppAC4 and [3H]SAM as substrate at 50 uM preincubated with enzyme followed by substrate addition and measured after 30 mins by filter binding assay; procedure, shortened: as §1
[6] = Inhibition of N7-MTase activity of N-terminal His6-tagged SARS-CoV nsp14 expressed in Escherichia coli using GpppAC4 and [3H]SAM as substrate preincubated with enzyme followed by substrate addition and measured after 30 mins by filter binding assay; design: species or system Severe acute respiratory syndrome-related coronavirus
Procedure, shortened: (§2)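 Dose-response filter binding assay with nsp14 or hRNMT (each 50 nM) pre-incubated with increasing compound concentrations (5% final DMSO). Then 0.7 µM GpppAC4, 2 µM SAM and 0.1 µM 3H-SAM are added in Tris pH 8.0/DTT/MgCl2, 30 min at 30 °C. IC50 is taken from a Hill slope fit, mean of three independent experiments.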

[7] = target: mRNA cap guanine-N(7) methyltransferase (Homo sapiens, UniProt O43148); test: Inhibition of N-terminal His6-tagged human RNA-N7 MTase expressed in Escherichia coli using GpppAC4 and [3H]SAM as substrate preincubated with enzyme followed by substrate addition and measured after 30 mins by filter binding assay; procedure, shortened: as §2
[8] = test system: Severe acute respiratory syndrome-related coronavirus; test: Binding affinity to SARS-CoV nsp14 assessed as increase in melting temperature at 1 mM at pH 7.5 by differential scanning fluorimetry
Procedure, shortened: (§3)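 Purified SARS-CoV nsp14 (5 µM) in 20 mM HEPES pH 7.5, 150 mM NaCl and 1X SYPRO orange, with 1 mM compound (DMSO stock; SAM and sinefungin from water). Protein is mixed with compound before dye is added. Fluorescence is read from 20 to 95 °C at 0.2 °C/min. Tm comes from curve fitting, and ΔTm is taken against a 5% DMSO control.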

[9] = test system: Severe acute respiratory syndrome-related coronavirus; test: Binding affinity to SARS-CoV nsp14 assessed as melting temperature at 1 mM at pH 7.5 by differential scanning fluorimetry; procedure, shortened: as §3

mRNA cap guanine-N(7) methyltransferase, sequence (O43148 whole entry): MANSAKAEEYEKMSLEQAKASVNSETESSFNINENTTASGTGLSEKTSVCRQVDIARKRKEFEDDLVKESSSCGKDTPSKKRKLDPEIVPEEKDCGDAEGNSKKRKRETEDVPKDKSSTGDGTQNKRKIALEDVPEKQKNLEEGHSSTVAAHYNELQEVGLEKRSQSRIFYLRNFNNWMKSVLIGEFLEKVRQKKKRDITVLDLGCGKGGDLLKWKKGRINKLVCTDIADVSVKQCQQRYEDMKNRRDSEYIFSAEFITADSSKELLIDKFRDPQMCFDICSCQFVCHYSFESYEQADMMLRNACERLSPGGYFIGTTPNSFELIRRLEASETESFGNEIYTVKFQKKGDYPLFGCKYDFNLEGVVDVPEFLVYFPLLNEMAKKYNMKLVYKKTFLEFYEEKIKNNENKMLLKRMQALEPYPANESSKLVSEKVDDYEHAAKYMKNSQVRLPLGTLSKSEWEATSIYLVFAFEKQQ
RNA-N7 MTase (mRNA cap guanine-N(7) methyltransferase), sequence (O43148 whole entry): as above

Structure (SMILES) | inhibition (Orthopoxvirus vaccinia [1]) | inhibition [2] | inhibition (West Nile virus) | inhibition (Dengue virus) | inhibition [3] | inhibition (Zika virus) | inhibition at 0.5 h, 50 µM [4] [%] | inhibition (Orthopoxvirus vaccinia [5]) | IC50 [6] [µM] | IC50 [7] [µM] | ΔTm [8] [°C] | Tm [9] [°C]
COC(=O)CCCN(CCO[C@@H]1[C@H](O)[C@@H](CO)O[C@H]1n1cnc2c(N)ncnc21)C[C@H]1O[C@@H](n2cnc3c(N)ncnc32)[C@H](O)[C@@H]1O | inactive | inactive | inactive | inactive | inactive | inactive | 32.8 | 69.2% | – | – | – | –
Nc1ncnc2c1ncn2[C@@H]1O[C@H](CN(CCO[C@@H]2[C@H](O)[C@@H](CO)O[C@H]2n2cnc3c(N)ncnc32)CC[C@H](N)C(=O)O)[C@@H](O)[C@H]1O | inactive | 72% | inactive | inactive | inactive | inactive | 77.4 | 85.8% | 40.6 | 10.9 | – | –
COC(=O)[C@@H](N)CCN(CCO[C@@H]1[C@H](O)[C@@H](CO)O[C@H]1n1cnc2c(N)ncnc21)C[C@H]1O[C@@H](n2cnc3c(N)ncnc32)[C@H](O)[C@@H]1O | inactive | 30.6% | inactive | inactive | inactive | inactive | 33.2 | 32.1% | – | – | – | –
NC(=O)[C@@H](N)CCN(CCO[C@@H]1[C@H](O)[C@@H](CO)O[C@H]1n1cnc2c(N)ncnc21)C[C@H]1O[C@@H](n2cnc3c(N)ncnc32)[C@H](O)[C@@H]1O | inactive | 13.1% | inactive | inactive | inactive | inactive | 12.2 | 53.2% | – | – | – | –
CCCCN(CCO[C@@H]1[C@H](O)[C@@H](CO)O[C@H]1n1cnc2c(N)ncnc21)C[C@H]1O[C@@H](n2cnc3c(N)ncnc32)[C@H](O)[C@@H]1O | inactive | inactive | inactive | inactive | inactive | inactive | 27.5 | inactive | – | – | – | –
Nc1ncnc2c1ncn2[C@@H]1O[C@H](CNCCO[C@@H]2[C@H](O)[C@@H](CO)O[C@H]2n2cnc3c(N)ncnc32)[C@@H](O)[C@H]1O | inactive | 31% | inactive | inactive | inactive | inactive | 35.2 | 20.3% | – | – | – | –
Nc1ncnc2c1ncn2[C@@H]1O[C@H](CN(CCCC(=O)O)CCO[C@@H]2[C@H](O)[C@@H](CO)O[C@H]2n2cnc3c(N)ncnc32)[C@@H](O)[C@H]1O | inactive | 43% | inactive | inactive | inactive | inactive | – | inactive | – | – | – | –
Nc1ncnc2c1ncn2[C@@H]1O[C@H](CSCC[C@H](N)C(=O)O)[C@@H](O)[C@H]1O | – | – | – | – | – | – | – | – | – | – | 6.5 | –
Nc1ncnc2c1ncn2[C@@H]1OC(CN(CCCc2ccccc2)CCO[C@@H]2[C@H](O)C(CO)O[C@H]2n2cnc3c(N)ncnc32)[C@@H](O)[C@H]1O (single isomer, unassigned) | inactive | 38.4% | inactive | inactive | inactive | inactive | 23.1 | 11.6% | 55.5 | > 500 | 4.6 | > 40
COc1ccc(S(=O)(=O)N(CCO[C@@H]2[C@H](O)C(CO)O[C@H]2n2cnc3c(N)ncnc32)CC2O[C@@H](n3cnc4c(N)ncnc43)[C@H](O)[C@@H]2O)c([N+](=O)[O-])c1 (single isomer, unassigned) | inactive | 96.6% | inactive | inactive | inactive | inactive | 31.8 | 4.6% | 3.9 | > 500 | 4.6 | > 40
Nc1ncnc2c1ncn2[C@@H]1OC(CN(CCO[C@@H]2[C@H](O)C(CO)O[C@H]2n2cnc3c(N)ncnc32)S(=O)(=O)c2ccc(Cl)cc2)[C@@H](O)[C@H]1O (single isomer, unassigned) | inactive | 96.2% | inactive | inactive | inactive | inactive | 20.2 | 19.7% | 1.5 | – | 4.6 | > 40
Nc1ncnc2c1ncn2[C@@H]1OC(CN(CCO[C@@H]2[C@H](O)C(CO)O[C@H]2n2cnc3c(N)ncnc32)Cc2ccc(Cl)cc2)[C@@H](O)[C@H]1O (single isomer, unassigned) | inactive | 75.9% | inactive | inactive | inactive | inactive | 14.7 | 4.5% | 9.9 | – | 4.6 | > 40
Nc1ncnc2c1ncn2[C@@H]1OC(CN(CCO[C@@H]2[C@H](O)C(CO)O[C@H]2n2cnc3c(N)ncnc32)Cc2ccc(Cl)c([N+](=O)[O-])c2)[C@@H](O)[C@H]1O (single isomer, unassigned) | inactive | 94% | inactive | inactive | inactive | inactive | – | 4.3% | 2.4 | – | 4.6 | > 40
Nc1ncnc2c1ncn2[C@@H]1OC(CN(CCO[C@@H]2[C@H](O)C(CO)O[C@H]2n2cnc3c(N)ncnc32)S(=O)(=O)c2ccc([N+](=O)[O-])cc2)[C@@H](O)[C@H]1O (single isomer, unassigned) | inactive | 88.6% | inactive | inactive | inactive | inactive | 66 | 49.8% | 2.6 | > 500 | 4.6 | > 40
COc1cc([N+](=O)[O-])ccc1S(=O)(=O)N(CCO[C@@H]1[C@H](O)C(CO)O[C@H]1n1cnc2c(N)ncnc21)CC1O[C@@H](n2cnc3c(N)ncnc32)[C@H](O)[C@@H]1O (single isomer, unassigned) | inactive | 47.6% | inactive | inactive | inactive | inactive | 44.2 | 5.3% | 70.4 | 169 | 4.6 | > 40
Nc1ncnc2c1ncn2[C@@H]1OC(CN(CCO[C@@H]2[C@H](O)C(CO)O[C@H]2n2cnc3c(N)ncnc32)S(=O)(=O)c2ccc(C(F)(F)F)cc2[N+](=O)[O-])[C@@H](O)[C@H]1O (single isomer, unassigned) | inactive | 94.6% | inactive | inactive | inactive | inactive | 23.3 | 10.1% | 5.7 | 276 | 4.6 | > 40
Nc1ncnc2c1ncn2[C@@H]1O[C@H](C[C@@H](N)CC[C@H](N)C(=O)O)[C@@H](O)[C@H]1O [SINEFUNGIN] | – | 98.3% | – | – | – | – | 99.8 | 99.8% | 0.36 | < 0.05 | 4.4 | –
